In ChEMBL document CHEMBL1641561, “Evaluation of hadacidin analogues” (Bioorg Med Chem Lett, 2011):
Calls of active or inactive are those of the source. The rule behind the calls is not given here.

Legend:
[1] = Inhibition of adenylosuccinate synthase at 5:1 aspartate to compound ratio
[2] = Inhibition of adenylosuccinate synthase at 1:1 aspartate to compound ratio
[3] = Inhibition of adenylosuccinate synthase at 10 mM
Outline: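 Recombinant His-tagged AdSS (pMOB45 in E. coli BL21(DE3), IPTG-induced at 18 °C, IMAC-purified); 2.0 µg per 100 µl reaction in 20 mM Hepes pH 7.5, 50 µM IMP, 25 µM GTP, 500 µM MgCl2, 10 mM test compound. Started at room temperature with 100 or 500 µM aspartate, frozen after 5 min. Adenylosuccinate quantified by HPLC (266 nm, pH 4.4 phosphate/PIC A/methanol), peak areas over three runs.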

## O=CN(O)CC(=O)O
[1]; concentration not given here
  inhibition: 80%
[2]
  inhibition: inactive
[3]
  inhibition: Active

## O=CN(O)C(CC(=O)O)C(=O)O (centres undefined)
[2]; concentration not given here
  inhibition: 30%

## CC(C(=O)O)N(O)C=O (centres undefined)
[1]; concentration not given here
  inhibition: 50%
[2]; concentration not given here
  inhibition: 90%

## O=C(O)CCNO
[1]
  inhibition: inactive
[2]
  inhibition: inactive

## CCCC(C(=O)O)N(O)C=O (centres undefined)
[1]
  inhibition: inactive
[2]
  inhibition: Active

## CCC(C(=O)O)N(O)C=O (centres undefined)
[1]
  inhibition: inactive
[2]
  inhibition: Active

## O=C(O)CCCNO
[1]
  inhibition: inactive
[2]
  inhibition: inactive

## O=CN(O)CCC(=O)O
[1]
  inhibition: inactive
[2]
  inhibition: inactive

## CC(CCC(=O)O)N(O)C=O (centres undefined)
[1]
  inhibition: inactive
[2]
  inhibition: inactive

## O=CN(O)CCCCC(=O)O
[1]
  inhibition: inactive
[2]
  inhibition: inactive

## O=C(O)CNO
[1]
  inhibition: inactive
[2]
  inhibition: inactive

## O=CN(O)C(CCC(=O)O)C(=O)O (centres undefined)
[2]; concentration not given here
  inhibition: 60%

## O=CN(O)CCCC(=O)O
[1]
  inhibition: inactive
[2]
  inhibition: inactive

## CCC(C)C(C(=O)O)N(O)C=O (centres undefined)
[1]
  inhibition: inactive
[2]
  inhibition: Active

## CC(CCC(=O)O)NO (centres undefined)
[1]
  inhibition: inactive
[2]
  inhibition: inactive
